The values that follow come from PubChem BioAssay AID504382 (The Scripps Research Institute Molecular Screening Center, 2011).

About 460 (18%) of roughly 2,500 compounds were called active. Only a sample is shown. Values without a mark were called inactive.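 The calls were made as follows: active = mean activation above a cutoff of low control average plus 3 SD from the earlier screen (cut at about 12% in these data); inactive = the rest.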

The experiment is described as follows: compound fluorescence interference without thin filaments, confirmation, artefact control for cardiac RTF calcium sensitizer project, biochemical (AID 504382). Particulars: IANBD fluorescence interference counterscreen, buffer, EC20 Ca2+; at 7.2 µM; stronger effect = higher value; scaled: EC20 calcium 0, EC100 calcium 100. The method in brief:
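Doses – one dose of 7.2 µM, 0.7% DMSO · Buffer or medium – MOPS/KCl/MgCl2/EGTA/NTA/DTT buffer, pH 7.2 · Probe or stimulus – Ca2+ fixed at EC20, 0.472 mM · Measured by – fluorescence intensity, excitation 480 nm, emission 540 nm · Read-out – fluorescence interference versus control range · Timing – 15 min compound exposure at 25 °C · Replication – triplicate wells per compound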
For orientation: Counterscreens check selectivity or assay interference.
As to `COc1ccc(N2C(=O)C3C(C2=O)C(C(=O)c2ccc(Cl)cc2)N2CCCC32)cc1` (centres undefined), the fluorescence artifact activation was 2.56%.

For `Cn1cc(/C=C2\SC(=S)N(NC(=O)c3ccccc3)C2=O)c2ccccc21`, the fluorescence artifact activation was 2.64%.

In the case of `CCOc1ccc(NC(=O)/C(C#N)=C\c2ccc(N3CCCC3)c(C)c2)cc1`, the fluorescence artifact activation was 0.15%.

On to `COC(=O)c1cc2c(cc1NC(=O)CSCCc1ccccn1)OCO2`, for which the fluorescence artifact activation is 0.01%.

In the case of `O=C(O)CN1C(=O)/C(=C/c2ccc(SCc3ccccc3)o2)SC1=S`, the fluorescence artifact activation was 11.5%.

`Cc1cccc(NC(=O)CN2C(=O)N/C(=C/c3ccc(C)s3)C2=O)c1`: the fluorescence artifact activation was 0.09%.

`O=C(COC(=O)C1(c2ccccc2F)CCCC1)Nc1ncc(C(F)(F)F)cc1Cl`: the fluorescence artifact activation is -0.01%.

For `CCCCOC(=O)Nc1nnc(C(C)C)s1`, the fluorescence artifact activation is 148% (active).

In the case of `Cc1ccc(C(=O)COC(=O)C2CCC2)cc1`, the fluorescence artifact activation was 7.89%.

On to `Cc1cc(/C=C2/NC(=O)N(Cc3ccccc3F)C2=O)c(C)n1C`, for which the fluorescence artifact activation is 5.71%.

For the compound `C=CCn1c(C)c(/C=C/c2cc[n+](C)cc2)c2ccccc21`, the fluorescence artifact activation was 8.02%.

Consider `CC(=O)OCC[N+](C)(C)C`, for which the fluorescence artifact activation is 13.6% (active).

Turning to `CN(C)C=NC(=O)c1cc(C(=O)c2ccccc2Cl)c[nH]1`, the fluorescence artifact activation was 0.08%.

Regarding `Cc1ccccc1C1CC(=O)Oc2cc(O)ccc21` (centres undefined), the fluorescence artifact activation is 0.19%.

Take `CCCOc1cc(N(CC)CC)ccc1/C=C(/C#N)c1nc2ccc(C)cc2[nH]1`: the fluorescence artifact activation was 12.4% (active).

In the case of `Cc1ccc(N=Nc2c(O)n(CN3CCOCC3)c3ccccc23)cc1`, the fluorescence artifact activation was 4.5%.

In the case of `Nc1ccc(-c2c3ccc(=O)cc-3oc3cc(O)ccc23)cc1C(=O)O`, the fluorescence artifact activation was -0.02%.

In the case of `COc1ccc(/C=[N+](\[O-])C2N(c3ccccc3)C(=S)SC2(C)C)cc1OC` (centres undefined), the fluorescence artifact activation is 0.2%.

`Cc1onc(-c2c(F)cccc2Cl)c1C(N)=S`: the fluorescence artifact activation is 6.57%.

As for `COc1ccc(/C=C2\Oc3cc(OCC(=O)N4CCC[C@H]4C(=O)O)ccc3C2=O)c(OC)c1`, the fluorescence artifact activation is 5.17%.

For the compound `N#C/C(=C/c1ccc(N2CCCCC2)o1)C(=O)NCCc1c[nH]c2ccccc12`, the fluorescence artifact activation is 12.8% (active).

Turning to `COc1ccc(-n2c(O)c(/C=N/NS(=O)(=O)c3ccc(C)cc3)c3ccccc3c2=O)cc1OC`, the fluorescence artifact activation was 12.8% (active).

Turning to `CCc1cccc2cc3c(N)c(C(=O)Nc4ccc(S(=O)(=O)N5CCCC5)cc4)sc3nc12`, the fluorescence artifact activation was 6.55%.

As for `Cc1cccc(C)c1NC(=O)CN(C1CCCCC1)S(C)(=O)=O`, the fluorescence artifact activation is 0.02%.

For `O=C1Nc2ccccc2/C1=C/c1cnc(-c2ccccc2)[nH]1`, the fluorescence artifact activation is 36.5% (active).

For `Cc1ccc[n+](-c2nc3ccccc3nc2[N-]S(=O)(=O)c2ccccc2)c1`, the fluorescence artifact activation was 17.5% (active).

Regarding `C[C@@H]1CC=C[C@H]2[C@H]1C(=O)N(Cc1ccccc1)[C@H]2c1ccc(-c2cc3ccccc3s2)cc1F`, the fluorescence artifact activation is 0.21%.

On to `CCN(CC)c1ccc(/C=c2/sc3nnc(-c4ccccc4C)n3c2=O)cc1`, for which the fluorescence artifact activation is 0.53%.

On to `Cc1ccc(-c2nc(NC(=O)CSc3cc(C)c4ccccc4n3)ns2)cc1`, for which the fluorescence artifact activation was 0.03%.

Consider `CCN(CC)c1ccc(/C=c2\sc3nnc(-c4ccccc4Cl)n3c2=O)cc1`, for which the fluorescence artifact activation is 13.8% (active).

As to `Cc1ccc(Cn2nc(C)c(NC(=O)C3(C)CC3(Br)Br)c2C)cc1` (centres undefined), the fluorescence artifact activation is 6.32%.

As for `Cc1cc(C)c(OCCOCCN2CCNCC2)c(C)c1`, the fluorescence artifact activation was 0.06%.

Regarding `Cc1onc(-c2ccccc2)c1C(=O)Nc1nc(-c2cc(F)ccc2F)cs1`, the fluorescence artifact activation is 0.13%.

In the case of `CC1(C)c2[nH]c3ccccc3c2C[C@H]2C(=O)N(Cc3ccc(F)cc3)C(=O)N21`, the fluorescence artifact activation was 0%.

As to `Cc1cccn2c(=O)c(/C=C3\SC(=S)N(CC(C)C)C3=O)c(NCCCOC(C)C)nc12`, the fluorescence artifact activation was 17.1% (active).

Turning to `CCOc1ccc(Nc2nc(N)c([N+](=O)[O-])c(NCc3ccccc3)n2)cc1`, the fluorescence artifact activation was 0.09%.

As to `COc1cc(/C=C2\SC(=Nc3ccccc3)NC2=O)cc(Cl)c1O`, the fluorescence artifact activation was 0.21%.

`CCc1ccc(C(=O)Nc2cccnc2Oc2ccc(Cl)cc2)cc1`: the fluorescence artifact activation was 3.19%.

On to `CCOC(=O)c1ccccc1-n1nnnc1C`, for which the fluorescence artifact activation was 0.06%.

Turning to `CCN(CC)c1ccc(C=Nc2cc(C)ccc2C)c(O)c1`, the fluorescence artifact activation is 1.34%.

In the case of `CC(C)(C)OC(=O)N1CC=C2C(C#N)=C(N)C(C#N)(C#N)C(c3cccs3)C2C1` (centres undefined), the fluorescence artifact activation was -0.03%.

For `CN(C)CCN(C)Cc1c2ccccc2c(CN(C)CCN(C)C)c2ccccc12`, the fluorescence artifact activation was 8.32%.

On to `COc1cc(OC)cc(C(=O)NCC(=O)OC2CCOC2=O)c1` (centres undefined), for which the fluorescence artifact activation was 6.1%.

As to `Cc1ccc(CNC(=O)c2ccc(S(=O)(=O)N3CCCCC3)cc2)cc1`, the fluorescence artifact activation was -0.06%.

`O=C1/C(=C\c2cc(Cl)c(O)c(Cl)c2)SC(=S)N1Cc1ccccc1`: the fluorescence artifact activation was -0.11%.

With `COc1ccc(Cl)cc1NC(=O)CN(C)C(=O)c1ccc(N2CCCCCC2)c([N+](=O)[O-])c1`, the fluorescence artifact activation was 21.3% (active).

Take `c1ccc(-c2nc(-c3ccco3)n3ccccc23)cc1`: the fluorescence artifact activation is 0.05%.

`CCCNC(=O)C12CCC(C)(C(=O)C1Br)C2(C)C` (centres undefined): the fluorescence artifact activation was 0.01%.

As to `N#C/C(=C/c1ccc(N2CCOCC2)o1)C(=O)Nc1ccccc1`, the fluorescence artifact activation is 0.03%.

On to `COc1ccc(C(=O)Nc2ccccc2-c2ccccc2)cc1Cl`, for which the fluorescence artifact activation is 0.15%.

Take `O=C1c2cccc3c(N4CCCCC4)ccc(c23)C(=O)N1CCO`: the fluorescence artifact activation is 42.3% (active).

Take `Cc1ccc(C)c(S(=O)(=O)N2CCCC2CNC(=O)C(=O)NC2CC2)c1` (centres undefined): the fluorescence artifact activation is 0.11%.

`CCOC(=O)C1=C(C)NC(=O)/C1=C\N(C)C`: the fluorescence artifact activation was 0.04%.

For the compound `COC(=O)C/C(O)=C(/N=Nc1cccc(C(F)(F)F)c1)C(=O)OC`, the fluorescence artifact activation was 0.94%.

In the case of `CC(C)c1ccc(N2C(=O)/C(=C/N(C)C)SC2=S)cc1`, the fluorescence artifact activation was 18.9% (active).

`CCOc1ccc(Cn2nnc(C(=O)NCCc3ccccc3)c2N)cc1`: the fluorescence artifact activation is 40.2% (active).

With `Cc1ccc2c(c1)c(/C=C/c1cc[n+](C)cc1)c(C)n2C`, the fluorescence artifact activation was 1.43%.

For the compound `COC(=O)c1ccccc1-c1c2ccc(=N)cc-2oc2cc(N)ccc12`, the fluorescence artifact activation was 0.05%.

With `NC(=O)c1cc2ccc(O)cc2oc1=NCc1ccccc1`, the fluorescence artifact activation was 0.04%.
